Assay results: ChEMBL document CHEMBL1140929, “Synthesis and evaluation of 18F-labeled 2-phenylbenzothiazoles as positron emission tomography imaging agents for amyloid plaques in Alzheimer's disease” (J Med Chem, 2009)

What was measured:
[1] = target: Amyloid-beta precursor protein (Homo sapiens, UniProt P05067); assay: Displacement of [125I]IMPY from beta-amyloid plaques in Alzheimer's disease patient brain homogenate; assay type: tissue-based
[2] = Biodistribution in NMRI mouse urine at 3.7 MBq/mL, iv after 2 mins by gamma counting; assay type: ADME, organism-based; settings: in vivo
Summary of the method: (§1)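 Male NMRI mice (30-40 g) anaesthetised with 0.1 mL ip Hypnorm (fentanyl citrate 63 µg/mL, fluanisone 2 mg/mL). Each received 0.1 mL of HPLC-purified 18F tracer, diluted in 0.9% NaCl to 3.7 MBq/mL (ethanol ≤10%, THF ≤0.02%), via tail vein. Killed by decapitation at 2 or 60 min; blood and organs weighed and γ-counted. Background-corrected, expressed as %ID or %ID/g.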

Lung [3] = assay: Biodistribution in NMRI mouse lung assessed per gram of tissue at 3.7 MBq/mL, iv after 2 mins by gamma counting; assay type: ADME, organism-based; settings: in vivo; summary of the method: as §1
Blood [4] = assay: Biodistribution in NMRI mouse blood at 3.7 MBq/mL, iv after 60 mins by gamma counting; assay type: ADME, organism-based; settings: in vivo, 1 h; summary of the method: as §1
Stomach [5] = assay: Biodistribution in NMRI mouse stomach at 3.7 MBq/mL, iv after 60 mins by gamma counting; assay type: ADME, organism-based; settings: in vivo, 1 h; summary of the method: as §1
[6] = Biodistribution in NMRI mouse cerebrum at 3.7 MBq/mL, iv after 60 mins by gamma counting; assay type: ADME, organism-based; settings: in vivo, 1 h; summary of the method: as §1
[7] = Biodistribution in NMRI mouse cerebrum at 3.7 MBq/mL, iv after 2 mins by gamma counting; assay type: ADME, organism-based; settings: in vivo; summary of the method: as §1
Blood [8] = assay: Biodistribution in NMRI mouse blood assessed per gram of tissue at 3.7 MBq/mL, iv after 2 mins by gamma counting; assay type: ADME, organism-based; settings: in vivo; summary of the method: as §1
Liver [9] = assay: Biodistribution in NMRI mouse liver assessed per gram of tissue at 3.7 MBq/mL, iv after 2 mins by gamma counting; assay type: ADME, organism-based; settings: in vivo; summary of the method: as §1
Liver [10] = assay: Biodistribution in NMRI mouse liver at 3.7 MBq/mL, iv after 60 mins by gamma counting; assay type: ADME, organism-based; settings: in vivo, 1 h; summary of the method: as §1
Kidney [11] = assay: Biodistribution in NMRI mouse kidney assessed per gram of tissue at 3.7 MBq/mL, iv after 2 mins by gamma counting; assay type: ADME, organism-based; settings: in vivo; summary of the method: as §1
Liver [12] = assay: Biodistribution in NMRI mouse liver assessed per gram of tissue at 3.7 MBq/mL, iv after 60 mins by gamma counting; assay type: ADME, organism-based; settings: in vivo, 1 h; summary of the method: as §1
Kidney [13] = assay: Biodistribution in NMRI mouse kidney assessed per gram of tissue at 3.7 MBq/mL, iv after 60 mins by gamma counting; assay type: ADME, organism-based; settings: in vivo, 1 h; summary of the method: as §1
[14] = Biodistribution in NMRI mouse spleen/pancreas at 3.7 MBq/mL, iv after 60 mins by gamma counting; assay type: ADME, organism-based; settings: in vivo, 1 h; summary of the method: as §1
[15] = Biodistribution in NMRI mouse spleen/pancreas assessed per gram of tissue at 3.7 MBq/mL, iv after 60 mins by gamma counting; assay type: ADME, organism-based; settings: in vivo, 1 h; summary of the method: as §1
[16] = Biodistribution in NMRI mouse cerebrum assessed per gram of tissue at 3.7 MBq/mL, iv after 2 mins by gamma counting; assay type: ADME, organism-based; settings: in vivo; summary of the method: as §1
Heart [17] = assay: Biodistribution in NMRI mouse heart assessed per gram of tissue at 3.7 MBq/mL, iv after 2 mins by gamma counting; assay type: ADME, organism-based; settings: in vivo; summary of the method: as §1
Cerebellum [18] = assay: Biodistribution in NMRI mouse cerebellum at 3.7 MBq/mL, iv after 60 mins by gamma counting; assay type: ADME, organism-based; settings: in vivo, 1 h; summary of the method: as §1
Lung [19] = assay: Biodistribution in NMRI mouse lung at 3.7 MBq/mL, iv after 60 mins by gamma counting; assay type: ADME, organism-based; settings: in vivo, 1 h; summary of the method: as §1
Heart [20] = assay: Biodistribution in NMRI mouse heart at 3.7 MBq/mL, iv after 60 mins by gamma counting; assay type: ADME, organism-based; settings: in vivo, 1 h; summary of the method: as §1
Blood [21] = assay: Biodistribution in NMRI mouse blood at 3.7 MBq/mL, iv after 2 mins by gamma counting; assay type: ADME, organism-based; settings: in vivo; summary of the method: as §1
[22] = Biodistribution in NMRI mouse cerebrum assessed per gram of tissue at 3.7 MBq/mL, iv after 60 mins by gamma counting; assay type: ADME, organism-based; settings: in vivo, 1 h; summary of the method: as §1
Lung [23] = assay: Biodistribution in NMRI mouse lung assessed per gram of tissue at 3.7 MBq/mL, iv after 60 mins by gamma counting; assay type: ADME, organism-based; settings: in vivo, 1 h; summary of the method: as §1
Cerebellum [24] = assay: Biodistribution in NMRI mouse cerebellum assessed per gram of tissue at 3.7 MBq/mL, iv after 2 mins by gamma counting; assay type: ADME, organism-based; settings: in vivo; summary of the method: as §1
Intestine [25] = assay: Biodistribution in NMRI mouse intestine at 3.7 MBq/mL, iv after 60 mins by gamma counting; assay type: ADME, organism-based; settings: in vivo, 1 h; summary of the method: as §1
Heart [26] = assay: Biodistribution in NMRI mouse heart assessed per gram of tissue at 3.7 MBq/mL, iv after 60 mins by gamma counting; assay type: ADME, organism-based; settings: in vivo, 1 h; summary of the method: as §1
Cerebellum [27] = assay: Biodistribution in NMRI mouse cerebellum at 3.7 MBq/mL, iv after 2 mins by gamma counting; assay type: ADME, organism-based; settings: in vivo; summary of the method: as §1
Kidney [28] = assay: Biodistribution in NMRI mouse kidney at 3.7 MBq/mL, iv after 2 mins by gamma counting; assay type: ADME, organism-based; settings: in vivo; summary of the method: as §1
Heart [29] = assay: Biodistribution in NMRI mouse heart at 3.7 MBq/mL, iv after 2 mins by gamma counting; assay type: ADME, organism-based; settings: in vivo; summary of the method: as §1
[30] = Biodistribution in NMRI mouse spleen/pancreas at 3.7 MBq/mL, iv after 2 mins by gamma counting; assay type: ADME, organism-based; settings: in vivo; summary of the method: as §1
[31] = Biodistribution in NMRI mouse urine at 3.7 MBq/mL, iv after 60 mins by gamma counting; assay type: ADME, organism-based; settings: in vivo, 1 h; summary of the method: as §1
Lung [32] = assay: Biodistribution in NMRI mouse lung at 3.7 MBq/mL, iv after 2 mins by gamma counting; assay type: ADME, organism-based; settings: in vivo
[33] = Biodistribution in NMRI mouse spleen/pancreas assessed per gram of tissue at 3.7 MBq/mL, iv after 2 mins by gamma counting; assay type: ADME, organism-based; settings: in vivo; summary of the method: as §1
Cerebellum [34] = assay: Biodistribution in NMRI mouse cerebellum assessed per gram of tissue at 3.7 MBq/mL, iv after 60 mins by gamma counting; assay type: ADME, organism-based; settings: in vivo, 1 h; summary of the method: as §1
Liver [35] = assay: Biodistribution in NMRI mouse liver at 3.7 MBq/mL, iv after 2 mins by gamma counting; assay type: ADME, organism-based; settings: in vivo; summary of the method: as §1
Kidney [36] = assay: Biodistribution in NMRI mouse kidney at 3.7 MBq/mL, iv after 60 mins by gamma counting; assay type: ADME, organism-based; settings: in vivo, 1 h; summary of the method: as §1
Blood [37] = assay: Biodistribution in NMRI mouse blood assessed per gram of tissue at 3.7 MBq/mL, iv after 60 mins by gamma counting; assay type: ADME, organism-based; settings: in vivo, 1 h; summary of the method: as §1
Intestine [38] = assay: Biodistribution in NMRI mouse intestine at 3.7 MBq/mL, iv after 2 mins by gamma counting; assay type: ADME, organism-based; settings: in vivo; summary of the method: as §1
Stomach [39] = assay: Biodistribution in NMRI mouse stomach at 3.7 MBq/mL, iv after 2 mins by gamma counting; assay type: ADME, organism-based; settings: in vivo; summary of the method: as §1

Chain of Amyloid-beta precursor protein (P05067 whole entry): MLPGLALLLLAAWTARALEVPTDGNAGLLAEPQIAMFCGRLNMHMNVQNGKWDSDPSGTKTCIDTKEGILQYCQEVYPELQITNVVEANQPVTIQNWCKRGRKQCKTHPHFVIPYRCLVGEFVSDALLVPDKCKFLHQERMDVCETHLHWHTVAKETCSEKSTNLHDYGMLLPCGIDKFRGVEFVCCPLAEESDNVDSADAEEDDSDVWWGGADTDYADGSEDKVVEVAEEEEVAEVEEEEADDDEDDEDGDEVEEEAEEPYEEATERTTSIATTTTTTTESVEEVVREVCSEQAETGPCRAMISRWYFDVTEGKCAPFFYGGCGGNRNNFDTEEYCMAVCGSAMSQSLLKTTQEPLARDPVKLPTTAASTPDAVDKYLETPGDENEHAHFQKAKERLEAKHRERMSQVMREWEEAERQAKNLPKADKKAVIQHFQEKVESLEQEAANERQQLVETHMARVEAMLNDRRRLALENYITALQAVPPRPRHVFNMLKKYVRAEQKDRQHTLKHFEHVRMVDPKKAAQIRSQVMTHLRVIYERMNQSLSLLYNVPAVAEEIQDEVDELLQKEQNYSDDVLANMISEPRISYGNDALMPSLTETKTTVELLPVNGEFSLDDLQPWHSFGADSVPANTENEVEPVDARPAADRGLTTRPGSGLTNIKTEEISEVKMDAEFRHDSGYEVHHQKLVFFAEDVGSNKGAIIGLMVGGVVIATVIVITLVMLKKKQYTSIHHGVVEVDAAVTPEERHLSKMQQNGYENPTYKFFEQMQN

O=C(O)c1ccc2nc(-c3ccc(F)cc3)sc2c1
Ki [1]: > 4000 nM

COc1ccc2nc(-c3ccc(F)cc3)sc2c1
Ki [1]: 2.2 nM

Oc1ccc2nc(-c3ccc([18F])cc3)sc2c1
Drug uptake [2]: 0.1 %ID
Drug uptake (Lung [3]): 28.1 % ID/g
Drug uptake (Blood [4]): 3.3 %ID
Drug uptake (Stomach [5]): 0.5 %ID
Drug uptake [6]: 0.16 %ID
Drug uptake [7]: 1.35 %ID
Drug uptake (Blood [8]): 4 % ID/g
Drug uptake (Liver [9]): 13.3 % ID/g
Drug uptake (Liver [10]): 24.6 %ID
Drug uptake (Kidney [11]): 12.6 % ID/g
Drug uptake (Liver [12]): 11.9 % ID/g
Drug uptake (Kidney [13]): 11.8 % ID/g
Drug uptake [14]: 0.5 %ID
Drug uptake [15]: 1.8 % ID/g
Drug uptake [16]: 4.7 % ID/g
Drug uptake (Heart [17]): 5.8 % ID/g
Drug uptake (Cerebellum [18]): 0.08 %ID
Drug uptake (Lung [19]): 1.5 %ID
Drug uptake (Heart [20]): 0.1 %ID
Drug uptake (Blood [21]): 10 %ID
Drug uptake [22]: 0.57 % ID/g
Drug uptake (Lung [23]): 5.5 % ID/g
Drug uptake (Cerebellum [24]): 5.13 % ID/g
Drug uptake (Intestine [25]): 36.7 %ID
Drug uptake (Heart [26]): 1.3 % ID/g
Drug uptake (Cerebellum [27]): 0.55 %ID
Drug uptake (Kidney [28]): 7 %ID
Drug uptake (Heart [29]): 0.9 %ID
Drug uptake [30]: 1.2 %ID
Drug uptake [31]: 11.3 %ID
Drug uptake (Lung [32]): 7.6 %ID
Drug uptake [33]: 4 % ID/g
Drug uptake (Cerebellum [34]): 0.76 % ID/g
Drug uptake (Liver [35]): 28.1 %ID
Drug uptake (Kidney [36]): 5.9 %ID
Drug uptake (Blood [37]): 1.3 % ID/g
Drug uptake (Intestine [38]): 7.1 %ID
Drug uptake (Stomach [39]): 1.1 %ID

Cc1ccc2nc(-c3ccc(F)cc3)sc2c1
Ki [1]: 5.7 nM
